Assay results as given in ChEMBL document CHEMBL1155815, “Design, synthesis, and biological evaluation of Mannich bases of heterocyclic chalcone analogs as cytotoxic agents” (Bioorg Med Chem, 2008).
≈ marks a conversion by molar mass, not a printed value. Calls of active or inactive are those of the source. The calls are words filed in the database; no cut-off is given here.

Columns and labels:
Assay type in all cases: functional, cell-based
PC-3 = experiment: Cytotoxicity against human PC3 cells after 3 days by SRB assay; conditions: for EC50: PC-3, 72 h
Outline: (§1)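 Cells grown in RPMI-1640 with HEPES, 0.25% sodium bicarbonate, 10% FBS and kanamycin. Freshly trypsinized cells were seeded at 1500–7500 per well and compounds added from DMSO-diluted stock. After 3 days, attached cells were fixed with cold 50% TCA, stained with 0.4% SRB, and absorbance read after dye solubilization. EC50 = 50% growth reduction, averaged over ≥3 independent determinations.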

MCF7 = experiment: Cytotoxicity against human MCF7 cells after 3 days by SRB assay; conditions: for EC50: MCF7, 72 h; outline: as §1
KB [1] = experiment: Cytotoxicity against human KB cells after 3 days by SRB assay; conditions: for EC50: 72 h; outline: as §1
KB [2] = experiment: Cytotoxicity against vinblastine-resistant human KB cells after 3 days by SRB assay; conditions: in the assay text read “vincristine-resistant” for “vinblastine-resistant”; for EC50: 72 h; outline: as §1

| SMILES | EC50 (PC-3) [µg/mL] | EC50 (MCF7) [µg/mL] | EC50 (KB [1]) [µg/mL] | EC50 (KB [2]) [µg/mL] | Activity (PC-3) | Activity (MCF7) | Activity (KB [1]) | Activity (KB [2]) |
| --- | --- | --- | --- | --- | --- | --- | --- | --- |
| COc1cc(O)c(C(=O)/C=C/c2cccs2)cc1CN1CCOCC1 | 6.6 (≈ 18.4 µM) | 3.12 (≈ 8.68 µM) | 7.75 (≈ 21.6 µM) | 6.25 (≈ 17.4 µM) | – | – | – | – |
| O=C(/C=C/c1ccccn1)c1ccc(CN2CCOCC2)c(O)c1CN1CCOCC1 | 0.44 (≈ 1.04 µM) | 0.46 (≈ 1.09 µM) | 0.82 (≈ 1.94 µM) | 0.71 (≈ 1.68 µM) | – | – | – | – |
| CCOc1cc(O)c(C(=O)/C=C/c2sccc2C)cc1CN1CCOCC1 | – | – | – | – | inactive | inactive | inactive | inactive |
| O=C(/C=C/c1ccccn1)c1ccc(CN2CCOCC2)c(O)c1 | 0.83 (≈ 2.56 µM) | 0.43 (≈ 1.33 µM) | 1.3 (≈ 4.01 µM) | 0.68 (≈ 2.1 µM) | – | – | – | – |
| COc1ccc(/C=C/C(=O)c2cc(CN3CCOCC3)c(OC)cc2O)cc1 | 8.11 (≈ 21.2 µM) | 2.74 (≈ 7.15 µM) | 9.6 (≈ 25 µM) | 6.58 (≈ 17.2 µM) | – | – | – | – |
| O=C(/C=C/c1ccccn1)c1cc(CN2CCOCC2)c(O)c(CN2CCOCC2)c1 | 1.72 (≈ 4.06 µM) | 1.34 (≈ 3.16 µM) | 2.31 (≈ 5.45 µM) | 2.27 (≈ 5.36 µM) | – | – | – | – |
| Cc1ccsc1/C=C/C(=O)c1cc(CN2CCOCC2)c(O)c(CN2CCOCC2)c1 | 12.1 (≈ 27.3 µM) | 16.2 (≈ 36.6 µM) | 9.92 (≈ 22.4 µM) | 12 (≈ 27.1 µM) | – | – | – | – |
| Cc1ccsc1/C=C/C(=O)c1cccc(O)c1CN1CCOCC1 | 2.73 (≈ 7.95 µM) | 1.12 (≈ 3.26 µM) | 5.7 (≈ 16.6 µM) | 1.64 (≈ 4.78 µM) | – | – | – | – |
| O=C(/C=C/c1cccnc1)c1ccc(O)c(CN2CCOCC2)c1 | 0.68 (≈ 2.1 µM) | 0.29 (≈ 0.894 µM) | 2.11 (≈ 6.5 µM) | 0.69 (≈ 2.13 µM) | – | – | – | – |
| COc1cc(O)c(C(=O)/C=C/c2cccnc2)cc1CN1CCOCC1 | 0.84 (≈ 2.37 µM) | 0.1 (≈ 0.282 µM) | – | 4.64 (≈ 13.1 µM) | – | – | inactive | – |
| O=C(/C=C/c1ccccc1)c1ccc(O)c(CN2CCOCC2)c1 | 0.18 (≈ 0.557 µM) | 0.15 (≈ 0.464 µM) | 2.11 (≈ 6.52 µM) | 0.69 (≈ 2.13 µM) | – | – | – | – |
| O=C(/C=C/c1ccccn1)c1ccc(O)c(CN2CCOCC2)c1O | 0.95 (≈ 2.79 µM) | 0.08 (≈ 0.235 µM) | 1.54 (≈ 4.52 µM) | 0.8 (≈ 2.35 µM) | – | – | – | – |
| COc1ccc(/C=C/C(=O)c2ccco2)c(CN2CCCCC2)c1O | 3.07 (≈ 8.99 µM) | 0.47 (≈ 1.38 µM) | 5.18 (≈ 15.2 µM) | 2.61 (≈ 7.64 µM) | – | – | – | – |
| O=C(/C=C/c1cccs1)c1cccc(O)c1CN1CCOCC1 | 1.09 (≈ 3.31 µM) | 1.66 (≈ 5.04 µM) | 2.84 (≈ 8.62 µM) | 2.15 (≈ 6.53 µM) | – | – | – | – |
| O=C(/C=C/c1cccnc1)c1ccc(CN2CCOCC2)c(O)c1 | 0.9 (≈ 2.77 µM) | 0.67 (≈ 2.07 µM) | 2.17 (≈ 6.69 µM) | 1.17 (≈ 3.61 µM) | – | – | – | – |
| O=C(/C=C/c1ccccc1)c1cccc(O)c1CN1CCOCC1 | 0.33 (≈ 1.02 µM) | 0.28 (≈ 0.866 µM) | 0.83 (≈ 2.57 µM) | 0.36 (≈ 1.11 µM) | – | – | – | – |
| O=C(/C=C/c1ccncc1)c1ccc(CN2CCOCC2)c(O)c1 | 1.87 (≈ 5.76 µM) | 1.23 (≈ 3.79 µM) | 1.95 (≈ 6.01 µM) | 2.62 (≈ 8.08 µM) | – | – | – | – |
| CCOc1cc(O)c(C(=O)/C=C/c2ccccc2)cc1CN1CCOCC1 | 6.72 (≈ 18.3 µM) | 5.24 (≈ 14.3 µM) | – | 9.92 (≈ 27 µM) | – | – | inactive | – |

| SMILES | EC50 (PC-3) [µg/mL] | EC50 (MCF7) [µg/mL] | EC50 (KB [1]) [µg/mL] | EC50 (KB [2]) [µg/mL] | Activity (PC-3) | Activity (MCF7) | Activity (KB [1]) | Activity (KB [2]) |
| --- | --- | --- | --- | --- | --- | --- | --- | --- |
| CC(C)Oc1ccc(C(=O)/C=C/c2cccs2)c(O)c1CN1CCOCC1 | 2.8 (≈ 7.23 µM) | 0.66 (≈ 1.7 µM) | 5.12 (≈ 13.2 µM) | 1.45 (≈ 3.74 µM) | – | – | – | – |
| COc1cc(O)c(C(=O)/C=C/c2ccccc2)cc1CN1CCOCC1 | 0.78 (≈ 2.21 µM) | 0.03 (≈ 0.0849 µM) | 14.9 (≈ 42.2 µM) | 3.5 (≈ 9.9 µM) | – | – | – | – |
| O=C(/C=C/c1ccccn1)c1ccc(O)c(CN2CCOCC2)c1 | 0.31 (≈ 0.956 µM) | 0.12 (≈ 0.37 µM) | 0.73 (≈ 2.25 µM) | 0.3 (≈ 0.925 µM) | – | – | – | – |
| CCOc1cc(O)c(C(=O)/C=C/c2ccc(C)o2)cc1CN1CCOCC1 | – | – | – | – | inactive | inactive | inactive | inactive |
| CCOc1cc(O)c(C(=O)/C=C/c2ccco2)cc1CN1CCOCC1 | – | 20 (≈ 56 µM) | – | – | inactive | – | inactive | inactive |
| O=C(/C=C/c1ccco1)c1cccc(O)c1CN1CCOCC1 | 3.8 (≈ 12.1 µM) | 4.7 (≈ 15 µM) | 5.63 (≈ 18 µM) | 5.77 (≈ 18.4 µM) | – | – | – | – |
| O=C(/C=C/c1cccs1)c1ccc(O)c(CN2CCOCC2)c1 | 6.49 (≈ 19.7 µM) | 5.62 (≈ 17.1 µM) | 5.14 (≈ 15.6 µM) | 2.58 (≈ 7.83 µM) | – | – | – | – |
| COc1ccc(/C=C/C(=O)c2cccc(C)c2)c(CN2CCOCC2)c1O | 0.66 (≈ 1.8 µM) | 0.42 (≈ 1.14 µM) | 1.12 (≈ 3.05 µM) | 0.6 (≈ 1.63 µM) | – | – | – | – |
| O=C(/C=C/c1ccncc1)c1ccc(O)c(CN2CCOCC2)c1 | 0.1 (≈ 0.308 µM) | 0.15 (≈ 0.462 µM) | 0.74 (≈ 2.28 µM) | 0.41 (≈ 1.26 µM) | – | – | – | – |
| CCOc1cc(O)c(C(=O)/C=C/c2cccnc2)cc1CN1CCOCC1 | – | 10.6 (≈ 28.8 µM) | – | – | inactive | – | inactive | inactive |
| COc1ccc(/C=C/C(=O)c2cccnc2)c(CN2CCCCC2)c1O | 6.77 (≈ 19.2 µM) | 0.3 (≈ 0.851 µM) | 6.14 (≈ 17.4 µM) | 2.64 (≈ 7.49 µM) | – | – | – | – |
| CC(C)=CCOc1ccc(C(=O)/C=C/c2sccc2C)c(O)c1CN1CCOCC1 | – | 3.19 (≈ 7.46 µM) | 8.43 (≈ 19.7 µM) | 7.21 (≈ 16.9 µM) | inactive | – | – | – |
| O=C(/C=C/c1ccco1)c1ccc(O)c(CN2CCOCC2)c1 | 7.43 (≈ 23.7 µM) | 4.87 (≈ 15.5 µM) | 6.12 (≈ 19.5 µM) | 3.27 (≈ 10.4 µM) | – | – | – | – |
| COc1cc(O)c(C(=O)/C=C/c2ccco2)cc1CN1CCOCC1 | 16.8 (≈ 48.9 µM) | 1.51 (≈ 4.4 µM) | 13.5 (≈ 39.4 µM) | 8.12 (≈ 23.6 µM) | – | – | – | – |
| COc1ccc(C(=O)/C=C/c2ccccn2)c(O)c1CN1CCOCC1 | 10.5 (≈ 29.7 µM) | 0.25 (≈ 0.705 µM) | 3.41 (≈ 9.62 µM) | 1.13 (≈ 3.19 µM) | – | – | – | – |
| CCOc1cc(O)c(C(=O)/C=C/c2ccccn2)cc1CN1CCOCC1 | 3.14 (≈ 8.52 µM) | 4.13 (≈ 11.2 µM) | 5.72 (≈ 15.5 µM) | 5.55 (≈ 15.1 µM) | – | – | – | – |
| COc1ccc(/C=C/C(=O)c2cccs2)c(CN2CCCCC2)c1O | 2.02 (≈ 5.65 µM) | 0.11 (≈ 0.308 µM) | 2.93 (≈ 8.2 µM) | 2.09 (≈ 5.85 µM) | – | – | – | – |
| CC(C)Oc1cc(O)c(C(=O)/C=C/c2cccs2)cc1CN1CCOCC1 | 4.04 (≈ 10.4 µM) | 0.24 (≈ 0.619 µM) | 9.44 (≈ 24.4 µM) | 5.02 (≈ 13 µM) | – | – | – | – |
